Data: ChEMBL document CHEMBL2010788, “Consequences of linker length alteration of the α7 nicotinic acetylcholine receptor (nAChR) agonist, SEN12333” (Bioorg Med Chem Lett, 2012)
Calls of active or inactive are those of the source. The rule behind the calls is not given here.

Experiments:
[1] = target: T1, Neuronal acetylcholine receptor subunit alpha-7 (Rattus norvegicus, UniProt Q05941); assay: Displacement of [3H]epibatidine from rat alpha7 nAChR expressed in […] cells after 4 hrs by liquid scintillation counting; format: cell-based
T1 sequence (Q05941 whole entry): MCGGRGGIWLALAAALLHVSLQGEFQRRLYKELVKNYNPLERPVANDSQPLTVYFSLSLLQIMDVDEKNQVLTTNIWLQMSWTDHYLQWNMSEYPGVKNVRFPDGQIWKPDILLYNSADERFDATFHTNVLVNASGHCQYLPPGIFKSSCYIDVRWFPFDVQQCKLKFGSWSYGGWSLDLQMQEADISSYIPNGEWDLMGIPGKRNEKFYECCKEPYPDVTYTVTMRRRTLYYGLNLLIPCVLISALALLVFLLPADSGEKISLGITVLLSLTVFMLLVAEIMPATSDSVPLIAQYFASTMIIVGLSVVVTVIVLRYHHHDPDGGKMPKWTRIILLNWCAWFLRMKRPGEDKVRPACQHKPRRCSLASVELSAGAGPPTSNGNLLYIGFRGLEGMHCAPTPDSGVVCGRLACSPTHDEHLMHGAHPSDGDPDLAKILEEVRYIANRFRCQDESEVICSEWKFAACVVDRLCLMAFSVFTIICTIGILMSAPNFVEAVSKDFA
Summary of the method: (§1)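 Competition binding against racemic [³H]epibatidine. Receptor source: membrane homogenates of HEK293 cells stably transfected with the rat nAChR subtype (α3β4, α4β2 or α7). Affinity reported as Ki.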

[2] = target: Neuronal acetylcholine receptor; alpha4/beta2 (Rattus norvegicus, UniProt P09483+P12390); assay: Displacement of [3H]epibatidine from rat alpha4beta2 nAChR expressed in […] cells after 4 hrs by liquid scintillation counting; format: cell-based; summary of the method: as §1
Chain of Neuronal acetylcholine receptor; alpha4/beta2 (P09483 whole entry): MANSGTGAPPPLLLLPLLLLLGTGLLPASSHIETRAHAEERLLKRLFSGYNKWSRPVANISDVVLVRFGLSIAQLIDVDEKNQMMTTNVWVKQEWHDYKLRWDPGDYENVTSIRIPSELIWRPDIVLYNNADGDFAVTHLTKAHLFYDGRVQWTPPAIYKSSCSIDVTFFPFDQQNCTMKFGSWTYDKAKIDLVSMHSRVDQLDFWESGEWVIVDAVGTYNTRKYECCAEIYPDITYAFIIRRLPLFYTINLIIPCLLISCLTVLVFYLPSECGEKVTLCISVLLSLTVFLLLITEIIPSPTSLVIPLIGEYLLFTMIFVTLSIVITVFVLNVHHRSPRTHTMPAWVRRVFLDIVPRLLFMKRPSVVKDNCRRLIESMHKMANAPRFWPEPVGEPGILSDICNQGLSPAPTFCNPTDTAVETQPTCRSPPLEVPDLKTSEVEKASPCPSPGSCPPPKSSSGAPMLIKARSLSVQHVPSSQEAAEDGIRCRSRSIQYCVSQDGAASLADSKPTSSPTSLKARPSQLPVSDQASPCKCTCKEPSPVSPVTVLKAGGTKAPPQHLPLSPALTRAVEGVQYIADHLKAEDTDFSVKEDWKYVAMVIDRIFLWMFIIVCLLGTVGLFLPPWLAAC
Chain of Neuronal acetylcholine receptor; alpha4/beta2 (P12390 whole entry): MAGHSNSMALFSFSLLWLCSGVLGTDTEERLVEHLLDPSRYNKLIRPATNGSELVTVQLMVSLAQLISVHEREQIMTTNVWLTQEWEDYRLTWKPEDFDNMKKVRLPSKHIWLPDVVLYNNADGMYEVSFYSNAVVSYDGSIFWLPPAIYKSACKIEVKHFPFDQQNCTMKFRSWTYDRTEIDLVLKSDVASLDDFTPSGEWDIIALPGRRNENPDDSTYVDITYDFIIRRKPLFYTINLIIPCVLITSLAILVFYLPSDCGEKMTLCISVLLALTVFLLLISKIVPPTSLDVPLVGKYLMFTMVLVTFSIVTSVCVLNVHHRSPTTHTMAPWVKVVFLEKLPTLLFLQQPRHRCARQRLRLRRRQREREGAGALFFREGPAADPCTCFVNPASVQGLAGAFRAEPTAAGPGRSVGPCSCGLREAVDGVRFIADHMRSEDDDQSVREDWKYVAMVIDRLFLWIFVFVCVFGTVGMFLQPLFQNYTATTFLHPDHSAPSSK

[3] = target: Neuronal acetylcholine receptor; alpha3/beta4 (Rattus norvegicus, UniProt P04757+P12392); assay: Displacement of [3H]epibatidine from rat alpha3beta4 nAChR expressed in […] cells after 4 hrs by liquid scintillation counting; format: cell-based; summary of the method: as §1
Chain of Neuronal acetylcholine receptor; alpha3/beta4 (P04757 whole entry): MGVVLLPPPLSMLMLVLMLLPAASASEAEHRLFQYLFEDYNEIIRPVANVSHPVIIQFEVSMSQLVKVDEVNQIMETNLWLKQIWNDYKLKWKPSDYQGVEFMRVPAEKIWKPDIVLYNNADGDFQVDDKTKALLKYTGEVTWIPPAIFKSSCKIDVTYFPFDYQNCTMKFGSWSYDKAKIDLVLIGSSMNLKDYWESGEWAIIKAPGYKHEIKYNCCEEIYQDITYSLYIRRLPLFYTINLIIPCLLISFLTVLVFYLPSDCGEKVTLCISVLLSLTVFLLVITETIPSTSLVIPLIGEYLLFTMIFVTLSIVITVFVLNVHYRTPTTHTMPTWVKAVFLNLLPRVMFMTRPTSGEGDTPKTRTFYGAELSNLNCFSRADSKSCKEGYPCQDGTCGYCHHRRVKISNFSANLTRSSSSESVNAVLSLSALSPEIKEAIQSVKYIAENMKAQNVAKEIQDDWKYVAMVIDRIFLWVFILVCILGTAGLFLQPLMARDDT
Chain of Neuronal acetylcholine receptor; alpha3/beta4 (P12392 whole entry): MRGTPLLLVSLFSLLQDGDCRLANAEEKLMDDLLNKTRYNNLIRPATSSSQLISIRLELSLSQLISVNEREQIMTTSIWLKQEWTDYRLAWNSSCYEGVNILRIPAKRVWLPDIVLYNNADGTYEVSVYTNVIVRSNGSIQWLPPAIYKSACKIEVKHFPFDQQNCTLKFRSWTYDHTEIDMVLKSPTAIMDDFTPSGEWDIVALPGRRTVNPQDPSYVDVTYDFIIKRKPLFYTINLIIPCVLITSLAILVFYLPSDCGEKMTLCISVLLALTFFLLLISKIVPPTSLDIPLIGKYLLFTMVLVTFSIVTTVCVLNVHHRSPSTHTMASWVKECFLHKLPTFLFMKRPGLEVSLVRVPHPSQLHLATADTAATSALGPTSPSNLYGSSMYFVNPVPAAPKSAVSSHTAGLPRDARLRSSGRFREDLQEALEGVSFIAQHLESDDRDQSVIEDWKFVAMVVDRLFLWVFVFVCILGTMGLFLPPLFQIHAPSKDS

[4] = target: Neuronal acetylcholine receptor subunit alpha-7 (Rattus norvegicus) (UniProt Q05941); assay: Agonist activity at wild type rat recombinant alpha7 nAChR expressed in Xenopus oocyte at 100 uM by voltage clamp electrophysiology assay; format: functional
Chain of Neuronal acetylcholine receptor subunit alpha-7 (Rattus norvegicus) (Q05941 whole entry): as the sequence (Q05941 whole entry) above

[5] = target: Neuronal acetylcholine receptor subunit alpha-7 (Rattus norvegicus) (UniProt Q05941); assay: Antagonist activity at wild type rat recombinant alpha7 nAChR expressed in Xenopus oocyte assessed as inhibition of ACh-gated current at 100 uM by voltage clamp electrophysiology assay; format: functional
[6] = target: T1, Neuronal acetylcholine receptor subunit alpha-7; assay: Partial agonist activity at wild type rat recombinant alpha7 nAChR expressed in Xenopus oocyte by voltage clamp electrophysiology assay; format: functional
[7] = target: Neuronal acetylcholine receptor subunit alpha-7 (Rattus norvegicus) (UniProt Q05941); assay: Partial agonist activity at wild type rat alpha7 nAChR expressed in Xenopus oocyte by voltage clamp electrophysiology assay relative to acetylcholine; format: functional

Question: With `O=C(CCCCCN1CCOCC1)Nc1ccc(-c2cccnc2)cc1` as the compound, how does the Ki [1] read?
Answer: > 10 µM

Question: What about the Ki [2] of the same compound?
Answer: > 10 µM

Question: What about the Ki [3] of the same compound?
Answer: > 10 µM

Question: And the Activity [4]?
Answer: inactive

Question: What about the inhibition [5] of the same compound?
Answer: inactive

Question: What does the source list for `O=C(CN1CCOCC1)Nc1ccc(-c2cccnc2)cc1`?
Answer: Ki [1]: 3.9 µM; Ki [2]: > 10 µM; Ki [3]: > 10 µM; Activity [4]: inactive; inhibition [5]: inactive

Question: How did the Ki [1] turn out when `O=C(CCCN1CCOCC1)Nc1ccc(-c2cccnc2)cc1` was run?
Answer: > 10 µM

Question: What about the Ki [2] of the same compound?
Answer: > 10 µM

Question: What about the Ki [3] of the same compound?
Answer: > 10 µM

Question: What about the Activity [4] of the same compound?
Answer: inactive

Question: What about the inhibition [5] of the same compound?
Answer: inactive

Question: With `O=C(CCCCN1CCOCC1)Nc1ccc(-c2cccnc2)cc1` as the compound, how does the EC50 [6] read?
Answer: 9.5 µM

Question: And the Ki [1]?
Answer: 0.5 µM

Question: What about the Activity [7] of the same compound?
Answer: 11%

Question: What about the Ki [2] of the same compound?
Answer: > 10 µM

Question: And the Ki [3]?
Answer: > 10 µM

Question: Which Ki [1] does the source give for `O=C(CCN1CCOCC1)Nc1ccc(-c2cccnc2)cc1` here?
Answer: > 10 µM

Question: And the Ki [2]?
Answer: > 10 µM

Question: What about the Ki [3] of the same compound?
Answer: > 10 µM

Question: And the Activity [4]?
Answer: inactive

Question: What about the inhibition [5] of the same compound?
Answer: inactive
